In ChEMBL document CHEMBL3232744, “Design, synthesis, acetylcholinesterase inhibition and larvicidal activity of girgensohnine analogs on Aedes aegypti, vector of dengue fever” (Eur J Med Chem, 2014):
Values after ≈ are worked out from the molar mass of the structure shown. Active and inactive are the calls of the source. The rule behind the calls is not given here.

Tests used:
Acetylcholinesterase = Acetylcholinesterase (Homo sapiens, UniProt P22303); assay: Inhibition of AChE (unknown origin) by Ellman colorimetric method
Acetylcholinesterase, sequence (P22303 whole entry): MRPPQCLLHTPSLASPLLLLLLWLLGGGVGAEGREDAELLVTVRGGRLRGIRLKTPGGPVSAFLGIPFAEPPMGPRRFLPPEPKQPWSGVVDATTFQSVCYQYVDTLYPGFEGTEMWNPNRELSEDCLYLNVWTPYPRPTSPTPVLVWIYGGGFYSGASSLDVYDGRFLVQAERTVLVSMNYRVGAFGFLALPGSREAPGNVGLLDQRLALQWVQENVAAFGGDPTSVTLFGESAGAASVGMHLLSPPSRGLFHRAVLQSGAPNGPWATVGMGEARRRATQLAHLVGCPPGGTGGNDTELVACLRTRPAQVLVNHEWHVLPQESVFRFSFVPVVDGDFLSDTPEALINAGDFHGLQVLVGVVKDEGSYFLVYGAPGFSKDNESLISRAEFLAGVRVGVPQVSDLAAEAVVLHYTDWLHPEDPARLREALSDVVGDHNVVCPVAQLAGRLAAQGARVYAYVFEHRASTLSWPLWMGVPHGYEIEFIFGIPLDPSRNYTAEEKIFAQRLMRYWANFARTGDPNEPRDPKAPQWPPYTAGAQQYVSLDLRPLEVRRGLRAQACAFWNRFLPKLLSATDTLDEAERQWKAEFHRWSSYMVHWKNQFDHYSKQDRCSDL

Aedes aegypti [1] = assay: Insecticidal activity against third-instar larvae of Aedes aegypti assessed as mortality at 140 ppm after 24 to 48 hrs; type: functional, organism-based
Procedure, shortened: (§1)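 Diagnostic screen with third-instar larvae. Five larvae per pot, four replicates per concentration. Compounds tested at 300, 270, 180, 140, 70, 60, 45 and 25 ppm. Control pots held 1% DMSO only. Mortality was scored at 24 and 48 h. Larvae that could not reach the water surface when touched were counted as dead.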

[2] = Dissociation constant, pKa of the compound; type: physicochemical
Aedes aegypti [3] = assay: Insecticidal activity against third-instar larvae of Aedes aegypti assessed as mortality at 25 ppm after 24 to 48 hrs; type: functional, organism-based; procedure, shortened: as §1
Aedes aegypti [4] = assay: Insecticidal activity against third-instar larvae of Aedes aegypti assessed as mortality at 180 ppm after 24 to 48 hrs; type: functional, organism-based; procedure, shortened: as §1
Aedes aegypti [5] = assay: Insecticidal activity against third-instar larvae of Aedes aegypti assessed as mortality at 60 ppm after 24 to 48 hrs; type: functional, organism-based; procedure, shortened: as §1
Aedes aegypti [6] = assay: Insecticidal activity against third-instar larvae of Aedes aegypti assessed as mortality at 270 ppm after 24 to 48 hrs; type: functional, organism-based; procedure, shortened: as §1
Aedes aegypti [7] = assay: Insecticidal activity against third-instar larvae of Aedes aegypti assessed as mortality; type: functional
Procedure, shortened: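 Third-instar larvae exposed in a diagnostic screen to 1000, 300, 270, 180, 140, 70, 60, 45 and 25 ppm. Five larvae per pot, four replicates per concentration, 1% DMSO-only control. Mortality scored at 24 and 48 h; larvae unable to reach the water surface when touched were counted dead.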

Aedes aegypti [8] = assay: Insecticidal activity against third-instar larvae of Aedes aegypti assessed as mortality after 48 hrs; type: functional
Procedure, shortened: (§2)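 In a second bioassay, third-instar larvae were exposed to 150, 130, 100, 85 and 55 ppm, with a 1% DMSO control. Five larvae per pot, four replicates. Death was scored as failure to reach the water surface when touched, at 24 h or 48 h. LC50 and LC99 with confidence intervals came from probit analysis.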

Aedes aegypti [9] = assay: Insecticidal activity against third-instar larvae of Aedes aegypti assessed as mortality after 24 hrs; type: functional; procedure, shortened: as §2
Aedes aegypti [10] = assay: Insecticidal activity against third-instar larvae of Aedes aegypti assessed as mortality at 300 ppm after 24 to 48 hrs; type: functional, organism-based; procedure, shortened: as §1
Aedes aegypti [11] = assay: Insecticidal activity against third-instar larvae of Aedes aegypti assessed as mortality at 70 ppm after 24 to 48 hrs; type: functional, organism-based; procedure, shortened: as §1
Aedes aegypti [12] = assay: Insecticidal activity against third-instar larvae of Aedes aegypti assessed as mortality at 45 ppm after 24 to 48 hrs; type: functional, organism-based; procedure, shortened: as §1

SMILES	IC50 (Acetylcholinesterase)	pKa [2]	further results
COc1ccc(C(C#N)N2CCOCC2)cc1OC (racemic)	54 µM	2.2	Activity (Aedes aegypti [1]): Active
COc1ccc(C(C#N)N2CCN(C)CC2)cc1O (racemic)	350 µM	7.7	
N#CC(c1ccc(O)cc1)N1CCOCC1 (racemic)		2.4	
COc1cc(C(C#N)N2CCCC2)cc(OC)c1OC (racemic)	321 µM	4.2	
COc1ccc(C(C#N)N2CCCCC2)cc1O (racemic)	478 µM	4	
COc1ccc(C(C#N)N2CCOCC2)cc1O (racemic)	363 µM	2.2	
CN1CCN(C(C#N)c2ccc(O)cc2)CC1 (racemic)		7.7	
COc1ccc(C(C#N)N2CCCC2)cc1OC (racemic)	42 µM	4.3	Activity (Aedes aegypti [3]): Active; Activity (Aedes aegypti [1]): Active; Activity (Aedes aegypti [4]): Active; Activity (Aedes aegypti [5]): Active
N#CC(c1ccc2c(c1)OCO2)N1CCCC1 (racemic)	51 µM	4.3	Activity (Aedes aegypti [1]): Active; Activity (Aedes aegypti [4]): Active; Activity (Aedes aegypti [6]): Active
CN1CCN(C(C#N)c2ccc3c(c2)OCO3)CC1 (racemic)	275 µM	7.6	
CCOP(=S)(OCC)Oc1cc(C)nc(C(C)C)n1 [DIMPYLATE]	1.9 µM		
COc1cc(C(C#N)N2CCCCC2)ccc1O (racemic)	448 µM	4.1	
COc1cc(C(C#N)N2CCCC2)ccc1O (racemic)	358 µM	4.4	
COc1ccc(C(C#N)N2CCN(C)CC2)cc1OC (racemic)	379 µM	7.6	
COP(=S)(OC)Oc1ccc(Sc2ccc(OP(=S)(OC)OC)cc2)cc1 [TEMEFOS]			LC50 (Aedes aegypti [7]): 0.006 µg/mL (≈ 0.0129 µM)
N#CC(c1ccc(O)cc1)N1CCCCC1 (racemic)	93 µM	4.2	
COc1cc(C(C#N)N2CCN(C)CC2)cc(OC)c1OC (racemic)	406 µM	7.6	
COc1cc(C(C#N)N2CCOCC2)ccc1O (racemic)	409 µM	2.3	
COc1cc(C(C#N)N2CCN(C)CC2)ccc1O (racemic)	340 µM	7.7	
N#CC(c1ccc2c(c1)OCO2)N1CCOCC1 (racemic)	58 µM	2.2	Activity (Aedes aegypti [1]): Active
COc1ccc(C(C#N)N2CCCC2)cc1O (racemic)	394 µM	4.3	
COc1cc(C(C#N)N2CCCCC2)cc(OC)c1OC (racemic)	381 µM	3.9	
COc1ccc(C(C#N)N2CCCCC2)cc1OC (racemic)	45 µM	4	LC99 (Aedes aegypti [8]): 155.57 ppm; LC50 (Aedes aegypti [8]; Aedes aegypti, 48 h): 87.5 µg/mL (≈ 336 µM); Activity (Aedes aegypti [4]): Active; LC99 (Aedes aegypti [9]): 147.54 ppm; LC50 (Aedes aegypti [9]; Aedes aegypti, 24 h): 88.1 µg/mL (≈ 338 µM); Activity (Aedes aegypti [10]): Active
N#CC(c1ccc(O)cc1)N1CCCC1 (racemic)		4.5	
COc1cc(C(C#N)N2CCOCC2)cc(OC)c1OC (racemic)	389 µM	2.1	
N#CC(c1ccc2c(c1)OCO2)N1CCCCC1 (racemic)	61.4 µM	4	Activity (Aedes aegypti [3]): Active; Activity (Aedes aegypti [1]): Active; Activity (Aedes aegypti [4]): Active; Activity (Aedes aegypti [11]): Active; Activity (Aedes aegypti [12]): Active; Activity (Aedes aegypti [6]): Active
